pIC50: −log10 of the molar value.

Assay [1] has as its target T1, Lysyl oxidase homolog 2 (Homo sapiens, UniProt Q9Y4K0).
T1 sequence (Q9Y4K0 whole entry): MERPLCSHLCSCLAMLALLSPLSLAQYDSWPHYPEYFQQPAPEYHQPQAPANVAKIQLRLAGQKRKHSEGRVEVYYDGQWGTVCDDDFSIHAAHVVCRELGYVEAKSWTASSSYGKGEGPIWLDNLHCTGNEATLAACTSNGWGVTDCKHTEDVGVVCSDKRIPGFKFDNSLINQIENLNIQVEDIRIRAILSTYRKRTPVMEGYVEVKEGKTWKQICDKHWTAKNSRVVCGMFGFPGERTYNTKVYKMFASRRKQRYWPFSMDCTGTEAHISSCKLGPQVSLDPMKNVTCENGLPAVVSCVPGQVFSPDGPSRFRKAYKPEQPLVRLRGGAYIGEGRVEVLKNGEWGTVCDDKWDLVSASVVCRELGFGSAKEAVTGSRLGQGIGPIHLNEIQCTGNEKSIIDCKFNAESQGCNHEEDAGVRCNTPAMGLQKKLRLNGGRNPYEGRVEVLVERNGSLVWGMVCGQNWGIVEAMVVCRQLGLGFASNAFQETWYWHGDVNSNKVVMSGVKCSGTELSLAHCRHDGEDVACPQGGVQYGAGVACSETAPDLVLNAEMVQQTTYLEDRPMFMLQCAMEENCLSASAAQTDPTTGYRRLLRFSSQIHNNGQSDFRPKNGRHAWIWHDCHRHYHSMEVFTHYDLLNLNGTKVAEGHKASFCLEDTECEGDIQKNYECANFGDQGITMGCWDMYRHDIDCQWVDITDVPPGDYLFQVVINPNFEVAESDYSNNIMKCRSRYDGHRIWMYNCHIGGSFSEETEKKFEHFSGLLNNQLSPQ
Nature of the assay: Inhibition of full length recombinant human LOXL2 expressed in CHO cells assessed as reduction in H2O2 production using DAP as substrate preincubated for 2 hrs followed by substrate addition measured every 2 minutes for 50 minutes by Amplex red dye based fluorescence assay.

Assay [2] addresses T1, Lysyl oxidase homolog 2. Kind of assay: Inhibition of full length recombinant human LOXL2 expressed in CHO cells assessed as reduction in H2O2 production using DAP as substrate preincubated for 2 hrs followed by substrate addition measured every 2 minutes for 50 minutes in presence of BSA by Amplex red dye based fluorescence assay. Put shortly: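 Serum-free concentrated conditioned medium from CHO cells stably expressing human LOXL2, supplemented with BSA. Compounds preincubated for 2 h (the screening preincubation time). Substrate was 1,5-diaminopentane, and the H2O2 formed was detected with Amplex Red. IC50 given as geometric mean x/÷ geometric SD over N determinations.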

For assay [3], the target named is T1, Lysyl oxidase homolog 2. Nature of the assay: Inhibition of full length recombinant human LOXL2 expressed in CHO cells assessed as reduction in H2O2 production using DAP as substrate preincubated for 15 mins followed by substrate addition measured every 2 minutes for 50 minutes by Amplex red dye based fluorescence assay. Put shortly: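 Enzyme source: serum-free concentrated conditioned medium from CHO cells stably expressing human LOXL2. Inhibitor preincubated with enzyme for 15 min, then 1,5-diaminopentane (DAP) added. H2O2 from oxidative deamination read by Amplex Red. IC50 reported as geometric mean x/÷ geometric SD, with N given.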

A further assay addresses T2, Protein-lysine 6-oxidase (Homo sapiens, UniProt P28300).
T2 sequence (P28300 whole entry): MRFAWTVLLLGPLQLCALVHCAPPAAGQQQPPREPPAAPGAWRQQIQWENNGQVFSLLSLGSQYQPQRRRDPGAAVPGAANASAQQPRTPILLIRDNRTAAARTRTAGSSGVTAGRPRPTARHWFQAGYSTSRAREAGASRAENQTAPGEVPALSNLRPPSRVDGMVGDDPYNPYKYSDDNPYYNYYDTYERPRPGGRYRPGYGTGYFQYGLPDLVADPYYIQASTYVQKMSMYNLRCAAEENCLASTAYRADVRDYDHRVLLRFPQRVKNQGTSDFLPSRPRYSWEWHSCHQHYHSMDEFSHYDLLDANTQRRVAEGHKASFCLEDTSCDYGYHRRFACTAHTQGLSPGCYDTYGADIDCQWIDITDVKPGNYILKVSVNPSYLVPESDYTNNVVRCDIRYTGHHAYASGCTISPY
Nature of the assay: Inhibition of full length recombinant human LOX expressed in HEK cells assessed as reduction in H2O2 production using DAP as substrate preincubated for 2 hrs followed by substrate addition measured every 2 minutes for 50 minutes in presence of BSA by Amplex red dye based fluorescence assay. Put shortly:
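Enzyme source: serum-free conditioned media from HEK cells stably expressing human LOX, with BSA added to give measurable activity. Activity is measured as H2O2 from oxidative deamination of 1,5-diaminopentane (DAP), read by Amplex Red. IC50 is given as geometric mean x/÷ geometric standard deviation, with N-values reported.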

Assay [4] deals with T3, Lysyl oxidase homolog 2 (Mus musculus, UniProt P58022).
T3 sequence (P58022 whole entry): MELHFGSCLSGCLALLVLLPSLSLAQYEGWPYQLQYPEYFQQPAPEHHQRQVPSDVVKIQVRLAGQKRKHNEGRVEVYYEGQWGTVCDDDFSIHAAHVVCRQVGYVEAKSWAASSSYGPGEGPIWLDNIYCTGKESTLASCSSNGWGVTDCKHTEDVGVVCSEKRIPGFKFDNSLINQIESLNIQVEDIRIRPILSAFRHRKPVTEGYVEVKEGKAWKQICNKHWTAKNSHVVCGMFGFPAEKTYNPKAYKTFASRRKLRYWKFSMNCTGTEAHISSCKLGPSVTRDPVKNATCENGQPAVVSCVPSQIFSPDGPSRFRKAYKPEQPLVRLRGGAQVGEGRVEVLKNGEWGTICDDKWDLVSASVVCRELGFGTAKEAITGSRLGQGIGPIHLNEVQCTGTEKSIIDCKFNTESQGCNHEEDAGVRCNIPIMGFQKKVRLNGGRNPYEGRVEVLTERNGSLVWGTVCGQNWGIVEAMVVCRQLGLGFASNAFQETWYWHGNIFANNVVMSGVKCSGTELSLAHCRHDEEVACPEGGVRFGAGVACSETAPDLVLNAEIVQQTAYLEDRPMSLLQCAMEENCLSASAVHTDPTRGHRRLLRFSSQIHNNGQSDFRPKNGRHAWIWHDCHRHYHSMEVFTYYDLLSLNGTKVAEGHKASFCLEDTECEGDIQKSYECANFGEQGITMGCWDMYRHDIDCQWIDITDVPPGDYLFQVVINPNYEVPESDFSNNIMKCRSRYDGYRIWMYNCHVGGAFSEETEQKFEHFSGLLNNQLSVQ
Kind of assay: Inhibition of full length recombinant mouse LOXL2 expressed in CHO cells assessed as reduction in H2O2 production using DAP as substrate preincubated for 2 hrs followed by substrate addition measured every 2 minutes for 50 minutes in presence of BSA by Amplex red dye based fluorescence assay. It is filed as cell-based. A digest of the protocol:
(§1)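 Rodent LOXL2 is tested under the same conditions as the BSA-supplemented assay: conditioned media plus BSA, with DAP as substrate and Amplex Red detection of H2O2. Species are mouse and rat. IC50 is the geometric mean x/÷ geometric standard deviation from 3 determinations.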

Assay [5] concerns the target T4, Lysyl oxidase homolog 2 (Rattus norvegicus, UniProt B5DF27).
T4 sequence (B5DF27 whole entry): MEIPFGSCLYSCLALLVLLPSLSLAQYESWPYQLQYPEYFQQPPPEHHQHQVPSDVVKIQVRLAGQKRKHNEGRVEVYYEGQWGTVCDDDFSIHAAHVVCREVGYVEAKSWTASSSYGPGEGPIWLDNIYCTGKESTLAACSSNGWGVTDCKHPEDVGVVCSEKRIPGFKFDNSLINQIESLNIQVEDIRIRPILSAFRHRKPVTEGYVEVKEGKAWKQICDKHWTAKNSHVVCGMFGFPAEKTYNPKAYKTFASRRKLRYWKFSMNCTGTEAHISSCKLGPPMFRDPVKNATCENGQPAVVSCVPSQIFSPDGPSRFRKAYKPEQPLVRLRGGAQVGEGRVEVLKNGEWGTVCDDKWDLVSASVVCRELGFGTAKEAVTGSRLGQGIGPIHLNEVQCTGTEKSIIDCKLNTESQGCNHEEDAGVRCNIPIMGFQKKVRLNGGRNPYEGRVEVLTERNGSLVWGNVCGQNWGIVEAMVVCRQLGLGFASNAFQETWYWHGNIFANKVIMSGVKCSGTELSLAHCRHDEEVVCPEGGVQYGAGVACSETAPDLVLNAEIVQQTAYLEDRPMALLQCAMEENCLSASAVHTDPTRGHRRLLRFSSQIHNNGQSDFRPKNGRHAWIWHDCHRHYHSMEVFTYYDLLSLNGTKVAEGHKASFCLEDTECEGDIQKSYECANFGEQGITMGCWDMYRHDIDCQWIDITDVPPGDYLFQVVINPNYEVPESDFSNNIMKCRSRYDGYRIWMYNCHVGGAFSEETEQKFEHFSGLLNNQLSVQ
Nature of the assay: Inhibition of full length recombinant rat LOXL2 expressed in CHO cells assessed as reduction in H2O2 production using DAP as substrate preincubated for 2 hrs followed by substrate addition measured every 2 minutes for 50 minutes in presence of BSA by Amplex red dye based fluorescence assay. A digest of the protocol:
as §1

For the compound `NCc1ccnc(-n2ccnc2)c1`, the pIC50 at Lysyl oxidase homolog 2 [1] is 6.69.

For the compound `COC(=O)c1ccc(CN)cc1`, the pIC50 on Lysyl oxidase homolog 2 [1] was 5.44.

Turning to `NCc1ccc(-c2nccs2)cc1`, the pIC50 at Lysyl oxidase homolog 2 [1] is 6.04.

`NCc1ccc([N+](=O)[O-])cc1`: the pIC50 at Lysyl oxidase homolog 2 [1] was 6.14.

For the compound `NCc1ccncc1`, the negative logarithm of the IC50 (pIC50) at Lysyl oxidase homolog 2 [1] is 5.91.

For `NCc1ccc(N)cc1`, the pIC50 at Lysyl oxidase homolog 2 [1] is 4.33.

In the case of `NCc1ccnc2ccccc12`, the negative-log IC50 (pIC50) at Lysyl oxidase homolog 2 [1] is 5.22.

For `NCc1ccnc(F)c1`, the pIC50 on Lysyl oxidase homolog 2 [1] is 6.41.

Regarding `N=C(N)c1ccc(CN)cc1`, on Lysyl oxidase homolog 2 [1], the pIC50 was 5.95.

For `NCc1ccc(F)cc1`, the pIC50 on Lysyl oxidase homolog 2 [1] is 4.59.

As to `COC(=O)c1cccc(CN)c1`, the pIC50 at Lysyl oxidase homolog 2 [1] is 5.45.

With `NCc1ccncc1F`, the negative logarithm of the IC50 (pIC50) on Lysyl oxidase homolog 2 [1] was 6.37.

On to `NCc1ccnc(-c2cccnc2)c1`, for which the pIC50 on Lysyl oxidase homolog 2 [1] was 6.49.

In the case of `N=C(N)c1cccc(CN)c1`, the pIC50 on Lysyl oxidase homolog 2 [1] was 5.30.

For `N#Cc1ccc(CN)cc1`, the pIC50 on Lysyl oxidase homolog 2 [1] was 6.17.

For `NCCc1ccncc1`, at Lysyl oxidase homolog 2 [1], the pIC50 is 5.09.

For `NCCc1ccccc1` [PHENETHYLAMINE], at Lysyl oxidase homolog 2 [1], the pIC50 is 4.22.

Take `N#CCCN`: the pIC50 was 7.08 on Lysyl oxidase homolog 2 [2]; 6.61 on Lysyl oxidase homolog 2 [3]; 6.26 at Protein-lysine 6-oxidase; 6.89 on Lysyl oxidase homolog 2 [4]; 6.90 on Lysyl oxidase homolog 2 [5]; 7.18 on Lysyl oxidase homolog 2 [1].

`NCc1ccccc1` [BENZYLAMINE]: on Lysyl oxidase homolog 2 [1], the pIC50 was 4.19.

`CNCc1ccc(C#N)cc1`: at Lysyl oxidase homolog 2 [1], the pIC50 was less than 4.00.

For `N[C@@H]1C[C@H]1c1ccccc1.N[C@H]1C[C@@H]1c1ccccc1` [TRANYLCYPROMINE], the negative-log IC50 (pIC50) at Lysyl oxidase homolog 2 [1] is less than 4.00.

Turning to `NCc1cc(-c2cccnc2)ncc1C(F)(F)F`, the pIC50 on Lysyl oxidase homolog 2 [1] is less than 4.51.

The record behind these values is ChEMBL document CHEMBL3994667, “Small Molecule Lysyl Oxidase-like 2 (LOXL2) Inhibitors: The Identification of an Inhibitor Selective for LOXL2 over LOX” (ACS Med Chem Lett, 2017).
